Assay outcomes: PubChem, several laboratories
Scp1 inh = Scp-1 phosphatase inhibitors, primary screen, biochemical, colorimetric, uHTS; Recombinant Scp1, phosphopeptide, malachite green phosphate absorbance; inhibition, % at 20 µM; 340,000 compounds, 0.88% hits; AID 493091, 2011;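 active = inhibition above about 50% at 20 µM, limit read from the data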;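 note: plate controls were DMSO wells with enzyme for no effect and wells lacking enzyme for full effect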
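Test system: SCP-1 phosphatase catalytic domain, residues 76-261; measured by: colorimetric phosphate reagent with accelerator and stabiliser, absorbance at 630 nm; timing: enzyme reaction 45 min at room temperature, colour 5 min, stabilisation 30 min; also added: Phosphorylated 17-residue peptide substrate; compound dosing: one concentration, 20 µM, with 1.0% DMSO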
DNMT1 block = human DNMT1 methyltransferase inhibitors, primary screen, biochemical, molecular beacon, fluorescence, HinP1I cleavage, uHTS; inhibition (reported as % activation of signal), % at 10 µM; AID 588458, 2011; 360,000 compounds, 0.83% hits; in the data active = inhibition above about 50%
Target sequence (P26358 504-1616 limits assumed): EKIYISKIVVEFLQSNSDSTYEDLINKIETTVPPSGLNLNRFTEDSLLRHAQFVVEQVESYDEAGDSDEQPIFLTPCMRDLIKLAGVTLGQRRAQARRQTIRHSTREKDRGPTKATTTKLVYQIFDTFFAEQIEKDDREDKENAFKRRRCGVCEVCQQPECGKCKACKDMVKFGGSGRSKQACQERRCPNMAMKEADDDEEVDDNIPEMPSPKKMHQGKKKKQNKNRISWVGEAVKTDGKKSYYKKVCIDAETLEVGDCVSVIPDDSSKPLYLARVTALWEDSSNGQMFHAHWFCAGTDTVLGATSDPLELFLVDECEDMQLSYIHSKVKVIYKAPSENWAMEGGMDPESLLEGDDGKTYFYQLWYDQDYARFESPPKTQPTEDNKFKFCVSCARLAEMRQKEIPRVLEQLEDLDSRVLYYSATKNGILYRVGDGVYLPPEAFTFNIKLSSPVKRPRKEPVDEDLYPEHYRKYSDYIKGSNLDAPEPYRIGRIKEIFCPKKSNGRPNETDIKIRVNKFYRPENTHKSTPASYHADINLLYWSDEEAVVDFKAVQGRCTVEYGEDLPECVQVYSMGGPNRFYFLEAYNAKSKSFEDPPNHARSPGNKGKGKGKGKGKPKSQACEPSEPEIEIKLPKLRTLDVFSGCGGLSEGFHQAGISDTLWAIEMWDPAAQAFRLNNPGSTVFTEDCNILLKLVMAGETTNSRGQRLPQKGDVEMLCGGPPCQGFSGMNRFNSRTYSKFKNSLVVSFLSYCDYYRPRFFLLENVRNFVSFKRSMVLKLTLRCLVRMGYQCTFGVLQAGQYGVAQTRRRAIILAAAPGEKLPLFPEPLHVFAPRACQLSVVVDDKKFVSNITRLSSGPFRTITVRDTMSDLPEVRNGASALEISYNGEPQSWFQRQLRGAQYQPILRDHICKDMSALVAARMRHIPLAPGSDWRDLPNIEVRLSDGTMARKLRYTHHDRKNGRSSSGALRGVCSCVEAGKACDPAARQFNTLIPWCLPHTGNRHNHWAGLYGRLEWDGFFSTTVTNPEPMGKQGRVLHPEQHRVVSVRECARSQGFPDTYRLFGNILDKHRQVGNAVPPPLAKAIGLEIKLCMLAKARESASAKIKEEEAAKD
STEP inh = STEP phosphatase inhibitors, primary screen, biochemical, fluorescence intensity, uHTS | Tyrosine-protein phosphatase non-receptor type 5 (Homo sapiens), P54829 | recombinant STEP, OMFP fluorogenic substrate | inhibition, % at 20 µM | 360,000 compounds, 0.25% hits;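 active = inhibition at 20 µM, scaled per plate between control wells, above about 37%, limit read from the data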;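 note: 0% = DMSO with enzyme and substrate and 100% = substrate only without enzyme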
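material = STEP tyrosine phosphatase | reagent = fluorogenic phosphatase substrate OMFP at 25 µM final | doses = single compound dose of 20 µM, 1% DMSO final | schedule = 20 min reaction, room temperature, in the dark | measured by = fluorescence, 480/540 nm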
SUMO1 PPI mod = modulators of SUMO1 protein-protein interactions, primary screen, biochemical, uHTS; SUMO1 binding to a labelled peptide, TR-FRET, 1 h; inhibition, % at 20 µM; 360,000 compounds, 0.33% hits; AID 602429, 2012; in the data active = inhibition above about 37%
CASP6 VEID inh = human caspase-6 inhibitors, primary screen, biochemical, VEID-R110 fluorescence, single point, set 2. inhibition, % at 12.5 µM. purified caspase-6, Z-VEID-R110 cleavage fluorescence. P55212. 350,000 compounds, 0.53% hits;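 active = mean inhibition across replicates at least about 35%, with every replicate also reaching that limit, limit read from the data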;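 note: 0% = median of neutral control wells and 100% = no fluorescence left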
LMPTP block = LMPTP phosphatase inhibitors, primary screen, biochemical, fluorescence intensity, uHTS. recombinant LMPTP-A, OMFP fluorogenic substrate. inhibition, % at 20 µM. 360,000 compounds, 0.22% hits. AID 651560, 2012;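 active = compounds that cut the enzyme signal by at least half of the control window in the single-dose screen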;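 note: plate controls were DMSO wells with enzyme plus substrate for no effect and substrate without enzyme for full effect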
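Assay system: LMPTP-A, protein tyrosine phosphatase of low molecular weight / Medium: pH 6.0 Bis-Tris buffer with DTT and Triton X-100 / Schedule: 50 min enzyme reaction at room temperature, protected from light / Measured by: endpoint fluorescence intensity from OMFP dephosphorylation / Read-out basis: % inhibition relative to no-enzyme and uninhibited control wells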
Beacon interf DR = spectral interference with molecular beacon fluorescence, dose response, artefact control for DNMT1 inhibitor project, biochemical, fluorescent molecular beacon; AID 602382, 2012; spectral interference counter-screen; 200 tested, under 10 active; IC50, µM; shares compounds with DNMT1 block; call rule not given here
DNMT1 inh conf = DNMT1 methyltransferase inhibitor retest, confirmation, biochemical, molecular beacon, fluorescence, single concentration; shares compounds with DNMT1 block; DNMT1 molecular beacon HinP1I cleavage; inhibition, % at 10 µM; 2,300 compounds, 8% hits; AID 602385, 2012;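 active = average inhibition of at least 30% in the single-concentration confirmation test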
DNMT1 interf = shows spectral interference in the DNMT1 beacon assay. activation (fluorescence interference), % at 10 µM. shares compounds with DNMT1 block. AID 602387. DNMT1 molecular beacon spectral interference counterscreen, fluorescence 485/520. 2,300 compounds, 1% hits;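 active = activation of at least 30% at 10 µM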;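 note: DNMT1 catalytic domain with a HinP1I cleavage step and a FAM/dabcyl DNA beacon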
* hit, by the source's call; . = no result shown. Rows were chosen to be rich in hits. Some 1.7% of all compounds tested hit in one or more screens of this group.

SMILES	Scp1 inh	DNMT1 block	STEP inh	SUMO1 PPI mod	CASP6 VEID inh	LMPTP block	DNMT1 inh conf	DNMT1 interf	others
COC(=O)c1cccc(Nc2cc(C)nc(-c3ccccc3O)n2)c1	-4.5	-14.9	-2.6	32.0	.	2.3	.	.
CCCC(=O)Nc1ccc(Cl)c(NC(=S)NC(=O)c2cc3ccccc3o2)c1	-0.9	55.7*	1.3	0.0	10.3	-3.0	3.2	4.8
CCCN1CNC(=S)N(c2ccc(C)cc2C)C1	-3.6	0.7	-2.8	5.2	-4.2	-0.9	.	.
O=c1/c(=C/c2ccccn2)sc2nc3ccccc3n12	0.0	38.8	-4.8	-3.2	.	4.2	.	.
COC(=O)CNC(=O)CCc1nnc(C2(c3ccc(Cl)cc3)CCC2)o1	0.9	58.2*	-0.9	10.0	-0.5	-1.1	1.7	-1.2
COc1cc2oc(=O)cc(-c3ccc(-c4ccc(OC(F)(F)F)cc4)cc3)c2c(OC)c1OC	-8.0	61.3*	2.8	3.9	2.0	13.5	0.3	1.4
CCCC[N+](C)(C)CCC(=O)NC(C)(C)CS(=O)(=O)[O-]	42.8	66.1*	7.1	0.7	.	-0.7	5.0	1.2
Cc1cc(OCC(=O)Nc2ccc(N3CCCC3)cc2)cc(C)c1Cl	-0.5	71.3*	3.2	11.2	.	4.3	0.6	-6.9
CC(C)Cn1c(N)c(C(=O)COC(=O)c2cc(-c3ccco3)nc3ccccc23)c(=O)n(C)c1=O	27.3	81.2*	1.7	5.5	-0.1	4.8	9.8	6.0
O=C(COC(=O)c1cc(-c2ccco2)nc2ccccc12)NCc1ccc2c(c1)OCO2	45.7	76.6*	-0.1	0.1	.	25.9	8.4	7.8
CC(Sc1nc2ccc(C(=O)c3ccccc3)cc2[nH]1)C(=O)O (stereo not given)	-1.8	81.3*	-3.8	6.8	0.3	-1.4	-1.2	1.0
Cc1ccc(C)c(OCC(=O)NNC(=O)c2ccc(NC(=O)C3CC3)cc2)c1	-1.8	-0.5	-2.6	4.4	1.6	-1.1	.	.
CNC(=O)CSc1nnc(SCCC(=O)O)s1	-1.2	72.5*	-1.4	5.1	.	-0.4	-0.2	1.4
Cc1cccc(Cl)c1OCCCn1ccnc1	-7.5	66.8*	1.4	-1.2	5.4	-0.4	2.0	0.8
COc1ccc(/C=N/n2c(-c3n[nH]c4c3CCC4)n[nH]c2=S)cc1	-1.2	-1.7	-1.1	-0.1	2.8	-1.3	.	.
Cc1ccc2c(C)c(C(=O)N(Cc3ccc(N(C)C)cc3)C3CCS(=O)(=O)C3)oc2c1 (stereo not given)	-1.2	2.1	-0.4	0.7	-0.5	1.3	.	.
C=CCn1c(N)c(C(=O)OCCC)c2nc3ccccc3nc21	-7.4	59.7*	2.7	15.6	.	13.8	-1.1	-2.3
Cc1ccc(C(=O)NCCNc2nc3cc(C)c(C)cc3cc2C)cc1	5.0	55.8*	3.0	24.2	.	1.3	6.2	0.9
O=C1NC(=S)S/C1=C\c1ccc(SCc2ccccc2)o1	31.0	81.9*	12.3	6.8	.	6.6	10.4	1.1
